How the values were obtained:
[1] = molecular target: T1, Alpha-1D adrenergic receptor (Rattus norvegicus) (UniProt P23944); assay: Percent response towards alpha 1D adrenergic receptor in rat aorta using phenylephrine as control agonist; format: functional, tissue-based
T1 sequence (whole entry): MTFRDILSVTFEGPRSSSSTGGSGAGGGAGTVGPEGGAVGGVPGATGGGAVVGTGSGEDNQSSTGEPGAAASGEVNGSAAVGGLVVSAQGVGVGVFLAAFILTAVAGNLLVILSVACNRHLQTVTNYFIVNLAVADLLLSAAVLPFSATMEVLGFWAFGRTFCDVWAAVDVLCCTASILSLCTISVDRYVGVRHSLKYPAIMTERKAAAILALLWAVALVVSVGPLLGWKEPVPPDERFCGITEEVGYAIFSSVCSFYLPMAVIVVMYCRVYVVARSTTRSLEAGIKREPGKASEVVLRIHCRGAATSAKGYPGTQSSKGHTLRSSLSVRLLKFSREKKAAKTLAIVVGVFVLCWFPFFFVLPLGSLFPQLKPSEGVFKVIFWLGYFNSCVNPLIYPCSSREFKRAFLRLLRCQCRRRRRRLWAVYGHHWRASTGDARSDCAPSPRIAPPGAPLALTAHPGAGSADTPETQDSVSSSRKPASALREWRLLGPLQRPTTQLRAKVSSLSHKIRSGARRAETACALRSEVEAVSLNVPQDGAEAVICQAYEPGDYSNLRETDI

[2] = molecular target: T2, Alpha-1D adrenergic receptor (Rattus norvegicus, UniProt P23944); assay: In vitro agonist potency towards Alpha-1D adrenergic receptor in rat aorta; format: functional, tissue-based
T2 sequence (P23944 whole entry): T1 sequence (whole entry)

[3] = molecular target: T3, Alpha-1B adrenergic receptor (Mesocricetus auratus, UniProt P18841); assay: Binding affinity towards hamster clonal Alpha-1B adrenergic receptor; format: single protein
T3 sequence (P18841 whole entry): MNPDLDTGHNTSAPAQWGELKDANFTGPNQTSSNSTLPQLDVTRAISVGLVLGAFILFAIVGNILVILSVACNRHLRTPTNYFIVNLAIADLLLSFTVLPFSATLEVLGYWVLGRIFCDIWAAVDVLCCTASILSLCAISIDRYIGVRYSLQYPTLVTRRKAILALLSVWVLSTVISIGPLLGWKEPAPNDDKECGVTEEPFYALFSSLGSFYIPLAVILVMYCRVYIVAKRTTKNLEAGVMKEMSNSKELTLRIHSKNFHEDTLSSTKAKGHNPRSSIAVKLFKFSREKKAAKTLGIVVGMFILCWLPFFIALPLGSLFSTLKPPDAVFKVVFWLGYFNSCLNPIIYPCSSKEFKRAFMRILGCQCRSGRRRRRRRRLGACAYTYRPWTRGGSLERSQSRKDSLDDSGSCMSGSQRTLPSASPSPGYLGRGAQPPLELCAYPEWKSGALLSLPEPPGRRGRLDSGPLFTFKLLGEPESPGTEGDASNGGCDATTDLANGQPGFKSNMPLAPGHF

[4] = molecular target: T4, Alpha-1A adrenergic receptor (Rattus norvegicus) (UniProt P43140); assay: Percent response towards alpha 1A adrenergic receptor in rat vas deferens using phenylephrine as control agonist; format: functional, tissue-based
T4 sequence (whole entry): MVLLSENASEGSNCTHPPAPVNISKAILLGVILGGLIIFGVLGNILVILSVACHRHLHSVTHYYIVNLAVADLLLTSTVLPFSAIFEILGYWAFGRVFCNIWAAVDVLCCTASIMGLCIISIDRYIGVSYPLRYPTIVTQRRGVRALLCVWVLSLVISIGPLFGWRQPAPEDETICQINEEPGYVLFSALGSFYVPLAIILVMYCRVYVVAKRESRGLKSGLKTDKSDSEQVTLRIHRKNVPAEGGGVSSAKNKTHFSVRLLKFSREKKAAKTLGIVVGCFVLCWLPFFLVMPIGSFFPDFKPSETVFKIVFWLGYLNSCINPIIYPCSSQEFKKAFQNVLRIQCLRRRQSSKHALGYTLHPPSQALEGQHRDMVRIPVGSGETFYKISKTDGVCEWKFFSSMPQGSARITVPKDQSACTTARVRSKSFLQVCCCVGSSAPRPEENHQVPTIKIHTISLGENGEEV

[5] = molecular target: T5, Alpha-1B adrenergic receptor (Rattus norvegicus, UniProt P15823); assay: In vitro agonist potency towards Alpha-1B adrenergic receptor in rat spleen; format: functional, tissue-based
T5 sequence (P15823 whole entry): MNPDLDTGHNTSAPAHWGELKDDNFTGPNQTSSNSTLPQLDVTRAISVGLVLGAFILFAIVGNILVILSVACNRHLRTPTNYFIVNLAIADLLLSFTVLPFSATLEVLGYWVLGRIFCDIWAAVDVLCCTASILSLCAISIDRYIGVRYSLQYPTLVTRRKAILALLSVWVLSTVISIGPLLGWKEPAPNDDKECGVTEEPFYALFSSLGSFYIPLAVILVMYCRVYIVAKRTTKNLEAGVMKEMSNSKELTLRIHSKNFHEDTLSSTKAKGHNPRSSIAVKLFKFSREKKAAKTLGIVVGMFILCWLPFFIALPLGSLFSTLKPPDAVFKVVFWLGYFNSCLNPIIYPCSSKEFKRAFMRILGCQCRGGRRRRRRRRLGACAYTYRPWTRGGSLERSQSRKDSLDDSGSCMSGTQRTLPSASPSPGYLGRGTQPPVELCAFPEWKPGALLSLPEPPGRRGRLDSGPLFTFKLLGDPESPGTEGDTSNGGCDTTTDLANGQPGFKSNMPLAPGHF

[6] = molecular target: T6, Alpha-1A adrenergic receptor (Homo sapiens) (UniProt P35348); assay: Percent response towards alpha 1A adrenergic receptor in canine prostate using phenylephrine as control agonist; format: functional, tissue-based; conditions: Canis lupus familiaris; Prostate gland; target entry is the homologue from another species
T6 sequence (whole entry): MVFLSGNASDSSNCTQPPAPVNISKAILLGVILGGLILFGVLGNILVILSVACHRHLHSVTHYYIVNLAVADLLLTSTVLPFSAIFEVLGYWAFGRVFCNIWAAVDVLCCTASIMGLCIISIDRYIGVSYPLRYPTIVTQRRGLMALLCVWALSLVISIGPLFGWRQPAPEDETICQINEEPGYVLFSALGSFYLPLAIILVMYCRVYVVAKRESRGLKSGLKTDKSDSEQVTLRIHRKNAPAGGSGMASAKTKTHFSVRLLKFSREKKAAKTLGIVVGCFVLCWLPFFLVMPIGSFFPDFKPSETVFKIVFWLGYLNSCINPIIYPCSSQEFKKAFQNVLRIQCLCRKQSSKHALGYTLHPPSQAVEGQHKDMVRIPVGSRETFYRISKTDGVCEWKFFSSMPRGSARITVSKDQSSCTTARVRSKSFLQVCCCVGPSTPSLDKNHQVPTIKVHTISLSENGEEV

[7] = molecular target: T7, Alpha-1A adrenergic receptor (Bos taurus, UniProt P18130); assay: Binding affinity towards bovine clonal Alpha-1A adrenergic receptor
T7 sequence (P18130 whole entry): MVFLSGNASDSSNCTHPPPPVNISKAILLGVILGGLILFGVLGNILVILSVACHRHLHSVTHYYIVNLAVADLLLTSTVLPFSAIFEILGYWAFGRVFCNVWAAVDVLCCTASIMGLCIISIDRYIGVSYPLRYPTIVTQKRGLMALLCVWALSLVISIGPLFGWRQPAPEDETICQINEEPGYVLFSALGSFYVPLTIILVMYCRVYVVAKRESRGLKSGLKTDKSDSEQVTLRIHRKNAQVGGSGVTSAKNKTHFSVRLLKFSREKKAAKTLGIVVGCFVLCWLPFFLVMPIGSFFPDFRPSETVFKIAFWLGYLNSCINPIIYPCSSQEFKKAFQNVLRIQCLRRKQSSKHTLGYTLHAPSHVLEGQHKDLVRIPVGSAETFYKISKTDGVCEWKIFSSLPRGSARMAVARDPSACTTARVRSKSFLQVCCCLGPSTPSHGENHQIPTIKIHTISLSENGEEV
In short: (§1)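 Radioligand binding to cloned receptors: bovine α1a for line 1 and rat α1d for line 2.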

[8] = molecular target: T2, Alpha-1D adrenergic receptor; assay: Binding affinity towards rat clonal Alpha-1D adrenergic receptor; in short: as §1

Compound | Emax [1] | Emax [4] | Emax [6] | Ki [7] | EC50 [2] | Ki [3] | EC50 [5] | Ki [8]
CS(=O)(=O)Nc1c(O)ccc2c1CCC[C@H]2C1=NCCN1 | 103% | 78% | 63% | 17.4 nM | 1020 nM | 2820 nM | 186 nM | 1020 nM
CNC[C@H](O)c1cccc(O)c1 [PHENYLEPHRINE] | 100% | 100% | 100% | 933 nM | – | – | – | –
NCC(O)c1ccc(O)c(O)c1 (single isomer, unassigned) [NOREPINEPHRINE] | 113% | 105% | 117% | 447 nM | – | 263 nM | – | –
CS(=O)(=O)Nc1c(O)ccc2c1CCC[C@@H]2C1=NCCN1 | – | 45% | 24% | 1450 nM | > 100000 nM | 17400 nM | > 100000 nM | 2950 nM

Second part, led by results:

Emax [1] | Emax [4] | Emax [6] | Ki [7] | Compound | EC50 [2] | Ki [3] | EC50 [5] | Ki [8]
100% | 108% | 91% | 30.2 nM | CS(=O)(=O)Nc1c(O)ccc2c1CCCC2C1=NCCN1 (stereo not given) | 2570 nM | 2090 nM | – | 1350 nM
83% | 80% | 71% | 13.2 nM | Cc1cc(C(C)(C)C)c(O)c(C)c1CC1=NCCN1 [OXYMETAZOLINE] | – | – | – | –
